The record followed here is ChEMBL document CHEMBL1255293, “In vitro susceptibility of various genotypic strains of Toxoplasma gondii to pyrimethamine, sulfadiazine, and atovaquone” (Antimicrob Agents Chemother, 2008).

Molecules are shown by their SMILES. Values after ≈ are worked out from the molar mass of the structure shown.

Usually IC50 stands for the point on the concentration scale where inhibition reaches its midpoint.

Format in all cases: functional, organism-based
Test [1] concerns Toxoplasma gondii. The test can be described thus: Antimicrobial activity against Toxoplasma gondii ME49 infected in human MRC-5 cells infected in human MRC-5 cells after 72 hrs by ELISA. To be noted: ME49, MRC5, 72 h. In short, it runs like this:
(§1)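 Confluent MRC-5 fibroblasts (3.5 x 10^4 to 4 x 10^4 cells/well) inoculated with tachyzoites freshly harvested from THP-1 cultures, 0.4 to 1 tachyzoite/10 cells adjusted per strain for nonconfluent foci at 72 h. Drugs (stock 1 mg/ml in 50% methanol-50% acetone, diluted in RPMI) added 3 h post-inoculation, four to eight replicate wells per dilution. Cultures incubated 72 h.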
Background: ELISA stands for enzyme-linked immunosorbent assay.

In test [2] the test system is Toxoplasma gondii. The test can be described thus: Antimicrobial activity against Toxoplasma gondii RH harboring DHPS Ex2, E474D/Ex4, R560K/Ex5, 580 sil Gly; A597E/627 sil Glu mutant gene and DHFR Ex3, 156 sil Leu mutant gene infected in human MRC-5 cells after 72 hrs by ELISA. Conditions: MRC5, 72 h. A digest of the protocol:
(§2)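 Tachyzoites freshly harvested from THP-1 cultures inoculated at 0.4 to 1 tachyzoite/10 cells, adjusted per strain, onto confluent MRC-5 fibroblasts. Drugs were stocked at 1 mg/ml in 50% methanol-50% acetone, diluted in RPMI, and added 3 h post-inoculation in four to eight replicate wells. Incubation was 72 h, then methanol fixation. Read-out was ELISA with rabbit anti-Toxoplasma serum and peroxidase anti-rabbit conjugate, TMB substrate, OD 405 nm. IC50 came from linear regression of OD versus log concentration; experiments were run in duplicate.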

Test [3] concerns Toxoplasma gondii. The test can be described thus: Antimicrobial activity against Toxoplasma gondii isolate RMS-1994-LEF harboring DHPS Ex2, E474D/Ex4, R560K/Ex5, 580 sil Gly; A597E/627 sil Glu mutant gene and DHFR Ex3, 204 sil Ala mutant gene infected in human MRC-5 cells after 72 hrs by ELISA. Conditions: MRC5, 72 h. In short, it runs like this: as §2
Test [4] concerns Toxoplasma gondii. Description: Antimicrobial activity against Toxoplasma gondii isolate RMS-2005-HAG infected in human MRC-5 cells after 72 hrs by ELISA. To be noted: MRC5, 72 h. A digest of the protocol:
as §1

The subject of test [5] is Toxoplasma gondii. Description: Antimicrobial activity against Toxoplasma gondii isolate PSP-2005-MUP infected in human MRC-5 cells after 72 hrs by ELISA. To be noted: MRC5, 72 h. A digest of the protocol: as §1
For test [6], the system named is Toxoplasma gondii. The test can be described thus: Antimicrobial activity against Toxoplasma gondii isolate RMS-2003-DJO infected in human MRC-5 cells after 72 hrs by ELISA. Conditions: MRC5, 72 h. In short, it runs like this: as §1
Test [7] concerns Toxoplasma gondii. Description: Antimicrobial activity against Toxoplasma gondii isolate RMS-2001-MAU infected in human MRC-5 cells after 72 hrs by ELISA. Conditions: MRC5, 72 h. In short, it runs like this:
as §1

For test [8], the system named is Toxoplasma gondii. The test can be described thus: Antimicrobial activity against Toxoplasma gondii isolate GUY-2003-MEL harboring DHPS Ex2, E474D/Ex4, R560K/Ex5, 580 sil Gly/ A597E/627 sil Glu mutant gene and DHFR Ex2, 145 sil Val mutant gene infected in human MRC-5 cells after 72 hrs by ELISA. Conditions: MRC5, 72 h. A digest of the protocol: as §2
The test system of test [9] is Toxoplasma gondii. The test can be described thus: Antimicrobial activity against Toxoplasma gondii isolate RMS-1995-ABE harboring DHPS Ex5, A587V mutant gene infected in human MRC-5 cells after 72 hrs by ELISA. Conditions: MRC5, 72 h. A digest of the protocol: as §2
Test [10] relates to Toxoplasma gondii. Description: Antimicrobial activity against Toxoplasma gondii isolate GRE-1995-MAE infected in human MRC-5 cells after 72 hrs by ELISA. To be noted: MRC5, 72 h. A digest of the protocol: as §1
Test [11] concerns Toxoplasma gondii. Description: Antimicrobial activity against Toxoplasma gondii NED infected in human MRC-5 cells after 72 hrs by ELISA. To be noted: MRC5, 72 h. In short, it runs like this:
as §1

The subject of test [12] is Toxoplasma gondii. The test can be described thus: Antimicrobial activity against Toxoplasma gondii isolate TRS-2004-REV infected in human MRC-5 cells after 72 hrs by ELISA. To be noted: MRC5, 72 h. A digest of the protocol: as §1
Test [13] relates to Toxoplasma gondii. The test can be described thus: Antimicrobial activity against Toxoplasma gondii B1 harboring DHPS Ex2, E474D/Ex4, R560K/Ex5, 580 sil Gly/ A597E/627 sil Glu mutant gene and DHFR Ex3, 156 sil Leu mutant gene infected in human MRC-5 cells after 72 hrs by ELISA. Conditions: B1, MRC5, 72 h. A digest of the protocol: as §2
The test system of test [14] is Toxoplasma gondii. Description: Antimicrobial activity against Toxoplasma gondii isolate TOU-1998-TRI infected in human MRC-5 cells after 72 hrs by ELISA. To be noted: MRC5, 72 h. A digest of the protocol:
as §1

Test [15] relates to Toxoplasma gondii. The test can be described thus: Antimicrobial activity against Toxoplasma gondii isolate GRE-1998-TRA infected in human MRC-5 cells after 72 hrs by ELISA. Conditions: MRC5, 72 h. In short, it runs like this: as §1
The test system of test [16] is Toxoplasma gondii. The test can be described thus: Antimicrobial activity against Toxoplasma gondii ENT harboring DHPS Ex2, E474D/Ex3, 156 sil Leu/Ex4, R560K/Ex5, 580 sil Gly/A597E/627 sil Glu mutant gene and DHFR Ex3, 156 sil Leu mutant gene infected in human MRC-5 cells after 72 hrs by ELISA. To be noted: MRC5, 72 h. In short, it runs like this:
as §2

`O=C1C(O)=C([C@H]2CC[C@H](c3ccc(Cl)cc3)CC2)C(=O)c2ccccc21` [ATOVAQUONE]: the IC50 amounted to 0.05 µg/mL (≈ 0.136 µM) with Toxoplasma gondii [1]; 0.05 µg/mL (≈ 0.136 µM) with Toxoplasma gondii [2]; 0.04 µg/mL (≈ 0.109 µM) with Toxoplasma gondii [3]; 0.04 µg/mL (≈ 0.109 µM) in the test with Toxoplasma gondii [4]; 0.06 µg/mL (≈ 0.164 µM) with Toxoplasma gondii [5]; 0.08 µg/mL (≈ 0.218 µM) in the test with Toxoplasma gondii [6]. Besides, the IC50 in the test with Toxoplasma gondii [7] was 0.06 µg/mL (≈ 0.164 µM); in the test with Toxoplasma gondii [8], 0.04 µg/mL (≈ 0.109 µM); in the test on Toxoplasma gondii [9], 0.11 µg/mL (≈ 0.3 µM); in the test on Toxoplasma gondii [10], 0.03 µg/mL (≈ 0.0818 µM); with Toxoplasma gondii [11], 0.03 µg/mL (≈ 0.0818 µM); with Toxoplasma gondii [12] it was 0.07 µg/mL (≈ 0.191 µM). The IC50 in the test on Toxoplasma gondii [13] was 0.1 µg/mL (≈ 0.273 µM); in the test on Toxoplasma gondii [14] it was 0.07 µg/mL (≈ 0.191 µM); with Toxoplasma gondii [15], 0.05 µg/mL (≈ 0.136 µM); in the test on Toxoplasma gondii [16], 0.07 µg/mL (≈ 0.191 µM).

Turning to `CCc1nc(N)nc(N)c1-c1ccc(Cl)cc1` [PYRIMETHAMINE], the IC50 was determined as 0.09 µg/mL (≈ 0.362 µM) in the test on Toxoplasma gondii [1]; 0.1 µg/mL (≈ 0.402 µM) with Toxoplasma gondii [2]; 0.07 µg/mL (≈ 0.281 µM) with Toxoplasma gondii [3]; 0.11 µg/mL (≈ 0.442 µM) in the test with Toxoplasma gondii [4]; 0.14 µg/mL (≈ 0.563 µM) in the test on Toxoplasma gondii [5]; 0.09 µg/mL (≈ 0.362 µM) in the test on Toxoplasma gondii [6]. For the same compound, the half-inhibitory concentration (IC50) in the test on Toxoplasma gondii [7] is 0.12 µg/mL (≈ 0.482 µM); with Toxoplasma gondii [8] it was 0.25 µg/mL (≈ 1.01 µM); in the test with Toxoplasma gondii [9] it was 0.17 µg/mL (≈ 0.684 µM); with Toxoplasma gondii [10], 0.11 µg/mL (≈ 0.442 µM); in the test with Toxoplasma gondii [11] it was 0.19 µg/mL (≈ 0.764 µM); with Toxoplasma gondii [12], 0.18 µg/mL (≈ 0.724 µM). In addition, the IC50 was determined as 0.35 µg/mL (≈ 1.41 µM) with Toxoplasma gondii [13], 0.15 µg/mL (≈ 0.603 µM) in the test on Toxoplasma gondii [14], 0.39 µg/mL (≈ 1.57 µM) with Toxoplasma gondii [15] and 0.34 µg/mL (≈ 1.37 µM) in the test on Toxoplasma gondii [16].

Consider `Nc1ccc(S(=O)(=O)Nc2ncccn2)cc1` [SULFADIAZINE], for which the concentration for half-maximal inhibition (IC50) in the test on Toxoplasma gondii [1] is 6.55 µg/mL (≈ 26.2 µM); in the test with Toxoplasma gondii [2] it was 6.52 µg/mL (≈ 26.1 µM); in the test on Toxoplasma gondii [3], 9.65 µg/mL (≈ 38.6 µM); in the test with Toxoplasma gondii [4], 6.7 µg/mL (≈ 26.8 µM); in the test on Toxoplasma gondii [5], 18.8 µg/mL (≈ 75.1 µM); in the test with Toxoplasma gondii [6] it was 4.9 µg/mL (≈ 19.6 µM). Besides, the 50% inhibitory concentration (IC50) is > 50 µg/mL with Toxoplasma gondii [7]; 5.35 µg/mL (≈ 21.4 µM) in the test with Toxoplasma gondii [8]; > 50 µg/mL with Toxoplasma gondii [9]; 14.9 µg/mL (≈ 59.7 µM) with Toxoplasma gondii [10]; 9.25 µg/mL (≈ 37 µM) in the test with Toxoplasma gondii [11]; 6.26 µg/mL (≈ 25 µM) in the test with Toxoplasma gondii [12]. Also, the half-inhibitory concentration (IC50) in the test on Toxoplasma gondii [13] is > 50 µg/mL; with Toxoplasma gondii [14] it was 2.95 µg/mL (≈ 11.8 µM); in the test on Toxoplasma gondii [15], 16.8 µg/mL (≈ 67.3 µM); in the test on Toxoplasma gondii [16] it was 4.28 µg/mL (≈ 17.1 µM).
